Rows were chosen to be rich in hits. Some 1.7% of all compounds tested hit in one or more screens of this group.
UCH37 inh = inhibitors of human deubiquitinating enzyme UCH37. purified proteasome/UCH37, Ub-AMC cleavage fluorescence. inhibition, % (test concentration not listed). 0.33% of 330,000 active;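 active means mean inhibition over replicate wells above about 20%, limit read from the data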;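 further: 0% = compound-free wells with enzyme and 100% = wells lacking proteasome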
Target sequence (Q9Y5K5 whole entry, looked up): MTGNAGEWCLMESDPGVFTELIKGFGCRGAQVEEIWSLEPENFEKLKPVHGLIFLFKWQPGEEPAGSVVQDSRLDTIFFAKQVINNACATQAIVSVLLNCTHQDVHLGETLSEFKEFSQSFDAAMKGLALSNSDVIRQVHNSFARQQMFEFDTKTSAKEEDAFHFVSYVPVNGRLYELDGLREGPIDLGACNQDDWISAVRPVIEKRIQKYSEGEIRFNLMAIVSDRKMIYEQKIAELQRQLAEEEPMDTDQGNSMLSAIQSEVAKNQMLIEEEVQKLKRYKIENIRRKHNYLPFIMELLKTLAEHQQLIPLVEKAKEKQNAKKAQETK
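Material: Human UCH37 enzyme supplied as purified proteasome complex | Schedule: 30 min preincubation with enzyme, 25 min cleavage at room temperature | Detection: AMC fluorescence 355/460 nm | Measure: % inhibition of Ub-AMC cleavage fluorescence | Controls: Wells without proteasome as full block, compound-free enzyme plus substrate as uninhibited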
PLCg1 inh = PLC-gamma1 (human) inhibition, primary screen; P19174; purified PLC-gamma1, fluorogenic substrate, fluorescence; inhibition, % at 12.2 µM; 0.84% of 370,000 active
Rpn11 block = Rpn11 (human) deubiquitinase inhibition | O00487 | human 26S proteasome, Ub4-pepOG fluorescence polarization; 20S core pre-blocked with epoxomicin | inhibition, % at 20 µM | 0.59% of 360,000 active | AID 588493;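 active means inhibition at 20 µM, scaled to each plate's controls, above about 33%, limit read from the data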
PLCb3 inh = inhibitors of human phospholipase C beta3. inhibition, % at 12.2 µM. Q01970. 0.18% of 370,000 active. Purified PLC-beta3, fluorogenic substrate, fluorescence; in the data active means inhibition above about 11%;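 further: 0% = median of compound wells on plate and 100% = full blocker control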
PLCgamma1 ctr = inhibits human PLC-gamma1 in PLC-beta3 counter-screen | shares compounds with PLCg1 inh | AID 743258 | 3.1% of 3,300 active | purified PLC-gamma1, fluorogenic substrate, fluorescence | inhibition, % at 12.3 µM
PLCb3 confirm = human PLC-beta3 inhibition, confirmation. inhibition, % at 12.3 µM. 1% of 3,300 active. shares compounds with PLCg1 inh. purified PLC-beta3, fluorogenic substrate fluorescence. AID 743261; in the data active means inhibition above about 11%
* hit, by the source's call; . = no result given. Unless noted, no stated cut-off is given here; in the data, active means inhibition above about 9.5%; inactive means the rest.

SMILES | UCH37 inh | PLCg1 inh | Rpn11 block | PLCb3 inh | PLCgamma1 ctr | PLCb3 confirm
CC(C)(C)c1cc(CN2CCC(O)CC2)cc(C(C)(C)C)c1O | 2.3 | 10.7* | -2.5 | 1.7 | -3.7 | -22.2
C=CCc1ccccc1OCCOc1ccc([N+](=O)[O-])cc1C=NNC(N)=O | -0.3 | . | . | . | . | .
O=C(CCCN1C(=O)/C(=C\c2cccs2)SC1=S)Nc1ccc(O)cc1C(=O)O | 8.2 | -0.7 | 6.5 | -6.3 | . | .
CCSc1nnc(NC(=O)NC(C)(C(F)(F)F)C(F)(F)F)s1 | -1.7 | 2.7 | 2.6 | 0.0 | . | .
CC(=O)NN=C(C)CC(=O)NC(C)(C)C | 0.3 | . | . | . | . | .
O=C1c2ccccc2C(=O)N1CCCCN(C(=O)c1ccc([N+](=O)[O-])cc1)c1ccc(Cl)cc1 | -1.3 | 11.6* | -9.4 | 2.8 | 3.7 | 2.3
O=C(N[C@H](C(=O)N1CCC[C@H]1C(=O)NCCc1ccccc1Cl)C1CCCCC1)c1cccs1 | . | 9.9* | . | 7.9 | 1.8 | -4.4
O=C(c1ccncc1)N1CCCC(N2CCN(c3ccc(F)cc3)CC2)C1 (stereo not drawn) | 0.3 | 10.7* | 2.3 | -2.3 | 3.5 | 3.6
Cc1cc(/C=C2/SC(=O)NC2=O)c(C)n1-c1ccc(N2CCOCC2)cc1 | 3.4 | -2.7 | -4.9 | -9.3 | . | .
Clc1ccc(Cl)c2sc(N3CCCC3)nc12 | 5.7 | 1.9 | -3.0 | 1.0 | . | .
Cc1ccc2c(c1)N(S(=O)(=O)c1ccc(CN3C(=O)c4cccnc4C3=O)cc1)CCO2 | -0.8 | 3.9 | 0.9 | -3.8 | . | .
COc1ccccc1NS(=O)(=O)c1ccc(NN=C2CCCCC2)c([N+](=O)[O-])c1 | 5.0 | 10.9* | -0.6 | 6.5 | 5.2 | 5.7
COc1ccc(NN=C(C#N)S(=O)(=O)c2nsc(C)c2C#N)cc1 | 2.0 | . | . | . | . | .
CCN(N=Cc1cccs1)c1cc(=O)n(C)c(=O)[nH]1 | 18.2 | . | . | . | . | .
Cc1cc(SCC(=O)N2CCCC2=O)nc2ccccc12 | 4.2 | 12.1* | 2.2 | -0.9 | -3.3 | -3.8
Cc1ccc(-c2nnn(CC(=O)N3CCCCC3)n2)c(-n2cnnn2)c1 | -0.5 | 8.1 | 4.0 | 11.9* | -3.4 | 0.9
Cc1ccccc1NS(=O)(=O)c1cc(C(=O)NCc2ccco2)ccc1C | 1.0 | 10.0* | 1.8 | 2.7 | 3.0 | 1.9
CCOc1cc(C=NNC(=O)c2ccccc2OCc2ccc(F)cc2)ccc1O | -4.9 | . | . | . | . | .
CCN(CC)C(=O)C(=O)NN=Cc1cccc(Br)c1 | 3.1 | . | . | . | . | .
Cc1nc(NCCOc2ccccc2)sc1C(=O)Nc1ccccc1 | 1.9 | 12.1* | -7.4 | 5.6 | 0.9 | -0.2
CC(=NNC(=S)Nc1ccccc1)C1Cc2ccccc2C(=O)O1 (stereo not drawn) | 4.2 | . | . | . | . | .
CC(Sc1nnc(C2CC2)n1N)C(=O)NC1CCCCC1C (stereo not drawn) | 0.8 | 9.9* | 14.9 | 2.6 | -3.7 | 1.2
Cc1ccc(/C=C/C(=O)NCc2cccs2)c(C)c1 | 0.6 | 2.3 | -4.4 | -6.7 | . | .
CN(C(=O)COc1ccccc1C(=O)NCCOc1ccccc1)c1ccccc1 | 3.7 | 15.1* | 3.5 | 16.9* | 6.0 | 11.6*
CC(=NNc1ccc(S(=O)(=O)Nc2ccccc2)cc1[N+](=O)[O-])c1ccncc1 | 5.8 | . | . | . | . | .
SMILES | UCH37 inh | PLCg1 inh | Rpn11 block | PLCb3 inh | PLCgamma1 ctr | PLCb3 confirm
O=C(O)c1cccc2cccc(-c3c4ccc(=O)c(O)c-4oc4c(O)c(O)ccc34)c12 | . | 39.0* | -28.2 | -6.4 | 27.7* | -5.9
CCC(CC)c1nn2c(N)c(/C=C3\C=Nc4ccccc43)c(=O)nc2s1 | -59.3 | 10.0* | 9.1 | 3.8 | -48.4 | -46.2
Cc1ccc(C(NC(=O)c2cccc(S(=O)(=O)N3CCN(C)CC3)c2)c2ccccc2)cc1 (stereo not drawn) | 4.9 | 10.1* | 1.4 | 6.0 | 0.9 | 3.8
CC(C)C12CN3CC(C(C)C)(CN(C1)C3c1ccc3c(c1)OCO3)C2=O (stereo not drawn) | 2.4 | 7.1 | 18.1 | 12.3* | -6.5 | -1.9
c1ccc(Cn2ncc3c(N4CCN(c5ccccc5)CC4)ncnc32)cc1 | . | 10.8* | -5.2 | 0.6 | -5.8 | -4.6
CC(=O)C1C(c2ccccc2)c2c(n[nH]c2C)CC1(C)O (stereo not drawn) | 4.5 | 11.7* | -1.7 | 3.3 | -4.2 | -2.6
Cc1ccc(NC(=O)COC(=O)c2cc(-c3cccs3)nn2-c2ccccc2)cc1[N+](=O)[O-] | 5.0 | 10.7* | -4.5 | 4.2 | -3.9 | -6.2
Cc1cc(C(=O)NN=C2CCCC(=O)C2)c(C)n1-c1ccccc1 | 1.4 | . | . | . | . | .
O=C(Nc1ccccc1Cl)c1ccc(-n2cccn2)c([N+](=O)[O-])c1 | 0.4 | 10.7* | -0.9 | -2.5 | -4.0 | -0.4
O=c1nccc(Nc2ccccc2)[nH]1 | 8.3 | -0.1 | -6.6 | -3.2 | . | .
